The results in this text go back to PMC3109609 (Journal of medicinal chemistry, 2010).

Data set [1] concerns the target human ΔF508-CFTR (Homo sapiens, UniProt P13569, DEL508-508). The experiment in a line: ΔF508-CFTR corrector activity assay. As to conditions: concentration-dependent increase in I− influx in FRT ΔF508-CFTR cells. In kind it is cell-based.
Data set [2] is classed as physicochemical. In outline:
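Reverse-phase HPLC retention time gave log k (capacity factor). A calibration line of log k against known logP was built from reference compounds and used to convert each test compound's log k to logP.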

“And” between values parts separate entries of the source, which are not always exact repeats. Identical values can stand only once.

Take `COc1ccc(NC(=O)c2cc(-c3sc(NC(=O)C(C)(C)C)nc3C)n(-c3ccc(Br)cc3)n2)cc1` [11d, 1-(4-Bromophenyl)-N-(4-methoxyphenyl)-5-(4-methyl-2-pivalamidothiazol-5-yl)-1H-pyrazole-3-carboxamide]: the “ΔF508-CFTR corrector activity (in words)” value in data set [1] was “relatively low activity”.
By chromatographic logP is commonly meant a lipophilicity value derived from retention on a column. A lower chromatographic logP goes with lower lipophilicity. In the case of `COc1ccc(Cl)cc1Cn1nc(-c2sc(NC(=O)C(C)(C)C)nc2C)cc1C(=O)N1CCOCC1` [14h, N-(5-(1-(5-chloro-2-methoxybenzyl)-5-(morpholine-4-carbonyl)-1H-pyrazol-3-yl)-4-methylthiazol-2-yl)pivalamide], in data set [2], the chromatographic logP was 4.1. Moreover, the “logP difference versus bithiazole 1 (lower)” value in data set [2] (14h compared with bithiazole CF corrector 1) is 1.2 log units and ~ 1.2 log units.
In turn, `COc1ccc(Cl)cc1Cn1nc(-c2sc(NC(=O)C(C)(C)C)nc2C)cc1C(=O)NCCO` [14j, 1-(5-chloro-2-methoxybenzyl)-N-(2-hydroxyethyl)-3-(4-methyl-2-pivalamidothiazol-5-yl)-1H-pyrazole-5-carboxamide] returned a chromatographic logP in data set [2] of 3.5. In addition, the “ΔF508-CFTR corrector activity (in words)” value in data set [1] was “retains corrector activity”.
On to `COc1ccc(Cl)cc1Nc1nc(-c2sc(NC(=O)C(C)(C)C)nc2C)cs1` [compound 1, reference compound], for which, in data set [2], the chromatographic logP is greater than 5.
